Results on 44 compounds are retold here after ChEMBL document CHEMBL1641443, “Design, synthesis and biological evaluation of small molecule inhibitors of CD4-gp120 binding based on virtual screening” (Bioorg Med Chem, 2011).

Assay [1] deals with Envelope glycoprotein gp160 (Human immunodeficiency virus type 1 group M subtype B (isolate YU-2)(HIV-1), UniProt P35961). In words: Binding affinity to HIV1 YU2 gp120 by isothermal titration calorimetry assay. Also noted: species or system Human immunodeficiency virus type 1 (isolate YU2). The method, boiled down: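 ITC at 25 °C. Cell held gp120 at about 2 μM in PBS pH 7.4 with 2% DMSO. Heat per injection taken from the integrated signal. Kd from a single run unless noted otherwise.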
Background: In ITC the heat of successive injections is recorded.

Assay [2] deals with Human immunodeficiency virus 1. Briefly: Antiviral activity against recombinant HIV1 YU2 in Cf2Th-CCR5 cells assessed as viral infectivity by luciferase assasy relative to JRC-II-191. The format is functional, isolate YU2.

By Kd is commonly meant the free concentration of one partner at which half of the binding sites on the other are occupied at equilibrium, for simple one-to-one binding. As for `O=C(Nc1ccc(Cl)c(F)c1)C(=O)N[C@@H]1CCN(Cc2ccccc2)C1`, the Kd entry in assay [1] is “Not Active”. The “fold change (FC)” value in assay [2] is given as 0.
For the compound `CN1CCCC(CNC(=O)C(=O)Nc2ccc(Cl)c(F)c2)C1` (configuration not stated), the Kd in assay [1] (read-out: Kd) stood at 2500 nM. For the same compound, the “fold change (FC)” value in assay [2] is 0.3.
Turning to `C[C@@H]1CCC[C@H](C)N1CCNC(=O)C(=O)Nc1ccc(Cl)c(F)c1`, in assay [1] (read-out: Kd), the Kd was found to be 1600 nM. Moreover, the “fold change (FC)” value in assay [2] stood at 0.2.
`O=C(NCC1CCNCC1)C(=O)Nc1ccc(Cl)c(F)c1`: the Kd in assay [1] (read-out: Kd) worked out at 3000 nM. Moreover, the “fold change (FC)” value in assay [2] stood at 0.
On to `O=C(NCC1CCCN(CCO)C1)C(=O)Nc1ccc(Cl)c(F)c1` (configuration not stated), for which the Kd in assay [1] (read-out: Kd) is 3200 nM. Also, in assay [2], the “fold change (FC)” value is reported as 0.
As to `O=C(Nc1ccc(Cl)c(F)c1)C(=O)NC1CCc2[nH]ncc2C1` (configuration not stated), the Kd result in assay [1] is reported as “Not Active”. Also, in assay [2], the “fold change (FC)” value was found to be 0.
Take `CC1(C)CC(CNC(=O)C(=O)Nc2ccc(Cl)c(F)c2)CC(C)(C)N1`: the Kd in assay [1] (read-out: Kd) is 2200 nM. Also, in assay [2], the “fold change (FC)” value was found to be 0.09.
The matching figures for `CC1(C)O[C@@H](CN)[C@H](CNC(=O)C(=O)Nc2ccc(Cl)c(F)c2)O1`: 2600 nM and 1.5.
Regarding `CC1(C)C2CCC1(C)C(NC(=O)C(=O)Nc1ccc(Cl)c(F)c1)C2` (configuration not stated), the Kd result in assay [1] is recorded as “Not Active”. The “fold change (FC)” value in assay [2] is reported as 0.
As for `CN1CCC(NC(=O)C(=O)Nc2ccc(Cl)c(F)c2)CC1`, the Kd in assay [1] (read-out: Kd) was 9400 nM. Further, the “fold change (FC)” value in assay [2] worked out at 0.1.
For `CCN1CCCC1CNC(=O)C(=O)Nc1ccc(Cl)c(F)c1` (configuration not stated), in that order: 2100 nM and 0.
With `CC(C)N1CCC(NC(=O)C(=O)Nc2ccc(Cl)c(F)c2)CC1`, the Kd in assay [1] (read-out: Kd) came out at 1900 nM. Moreover, the “fold change (FC)” value in assay [2] was 0.
Take `CC1(C)CC(NC(=O)C(=O)Nc2ccc(Cl)c(F)c2)CC(C)(C)O1`: in assay [1] (read-out: Kd), the Kd amounted to 1000 nM. Moreover, the “fold change (FC)” value in assay [2] came to 0.
Regarding `O=C(Nc1ccc(Cl)c(F)c1)C(=O)NC1CCNC2(CCC2)C1` (configuration not stated), in assay [1] (read-out: Kd), the Kd was found to be 600 nM. For the same compound, the “fold change (FC)” value in assay [2] was determined as 2.6.
The matching figures for `O=C(NC[C@@]12CCC[C@@H]1CNC2)C(=O)Nc1ccc(Cl)c(F)c1`: 3100 nM and 0.
As for `CN1CCCC(NC(=O)C(=O)Nc2ccc(Cl)c(F)c2)C1` (configuration not stated), the Kd in assay [1] (read-out: Kd) is 4200 nM. Besides, the “fold change (FC)” value in assay [2] is 0.7.
As for `CC1(C)CC(NC(=O)C(=O)Nc2ccc(Cl)c(F)c2)CC(C)(C)C1`, the Kd entry in assay [1] is reported as “Not Active”. Besides, the “fold change (FC)” value in assay [2] is 0.1.
As to `Cc1n[nH]c(C)c1CNC(=O)C(=O)Nc1ccc(Cl)c(F)c1`, in assay [1] (read-out: Kd), the Kd worked out at 4000 nM. For the same compound, the “fold change (FC)” value in assay [2] was 0.1.
The matching figures for `O=C(NCC1NCCc2ccccc21)C(=O)Nc1ccc(Cl)c(F)c1` (configuration not stated): 1200 nM and 0.6.
For the compound `CN1CCC(CNC(=O)C(=O)Nc2ccc(Cl)c(F)c2)(N(C)C)CC1`, the “fold change (FC)” value in assay [2] came to 0.1.
Turning to `CN1CCC(CNC(=O)C(=O)Nc2ccc(Cl)c(F)c2)CC1`, in assay [1] (read-out: Kd), the Kd was 4300 nM. For the same compound, the “fold change (FC)” value in assay [2] was 0.3.
For the compound `CC1CN(CCNC(=O)C(=O)Nc2ccc(Cl)c(F)c2)CC(C)O1` (configuration not stated), the “fold change (FC)” value in assay [2] is 0.
As for `COc1cccc(NC(=O)C(=O)Nc2ccc(Cl)cc2)c1`, in assay [2], the “fold change (FC)” value is reported as 0.
Consider `CN(C(=O)C(=O)Nc1ccc(Cl)c(F)c1)C1CC(C)(C)NC(C)(C)C1`, for which, in assay [2], the “fold change (FC)” value turned out to be 0.
In the case of `CC1(C)CC(NC(=O)C(=O)Nc2ccc(-n3cc(CCCCCO)nn3)cc2)CC(C)(C)N1`, the “fold change (FC)” value in assay [2] is reported as 0.
Turning to `CC1(C)CC(NC(=O)C(=O)Nc2c[nH]c3ncccc23)CC(C)(C)N1`, the “fold change (FC)” value in assay [2] is on record as 0.
Consider `O=C(Nc1ccc(Cl)c(F)c1)C(=O)Nc1cccc2[nH]ncc12`, for which the “fold change (FC)” value in assay [2] is recorded as 0.
As to `C[C@@H]1CN(CCC(=O)Nc2ccc(Br)cc2)C[C@H](C)O1`, the “fold change (FC)” value in assay [2] was found to be 0.
As for `O=C(Nc1ccc(Br)cc1)c1cc(CN2CCCC2)on1`, in assay [2], the “fold change (FC)” value is recorded as 0.
For the compound `CCCN1CCCC(NC(=O)C(=O)Nc2ccc(Cl)c(F)c2)C1` (configuration not stated), the dissociation constant Kd in assay [1] (read-out: Kd) is 3300 nM. Also, in assay [2], the “fold change (FC)” value was determined as 0.5.
With `CCCN1CCC(NC(=O)C(=O)Nc2ccc(Cl)c(F)c2)CC1`, the Kd in assay [1] (read-out: Kd) stood at 4200 nM. In addition, the “fold change (FC)” value in assay [2] is given as 0.2.
Take `Cc1cc(Cl)ccc1NC(=O)C(=O)NC1CC(C)(C)NC(C)(C)C1`: the “fold change (FC)” value in assay [2] amounted to 0.
Same read-out and setting: then `O=C(NCC(c1ccc(Cl)cc1)N1CCCC1)C(=O)Nc1ccc(Cl)c(F)c1` (configuration not stated), with 0.4; and `O=C(COc1ccc(Cl)cc1)Nc1cc(=O)[nH]c(=O)[nH]1`, with 0; and `CC1(C)CC(NC(=O)C(=O)Nc2ccc(Cl)cc2OCc2ccccc2)CC(C)(C)N1`, with 0.
The same measure, in the same setting: in the case of `Cc1ccc(C(C)C)c(OCC(=O)NNC(=O)Nc2ccc(Cl)cc2)c1` it was 0; in that of `CC(C)C1CCN(CCC(=O)Nc2ccc(Br)cc2)CC1`, 0; in that of `CN1CCN(C(CNC(=O)C(=O)Nc2ccc(Cl)c(F)c2)c2ccccc2Cl)CC1` (configuration not stated), 0.11.
As to `O=C(NCc1n[nH]c2c1CCCCC2)C(=O)Nc1ccc(Cl)c(F)c1`, the “fold change (FC)” value in assay [2] turned out to be 0.1.
On to `CCn1ncnc1C(C)NC(=O)C(=O)Nc1ccc(Cl)c(F)c1` (configuration not stated), for which the “fold change (FC)” value in assay [2] is listed as 0.
Regarding `CC1(C)CC(NC(=O)C(=O)Nc2ccc(Cl)cc2)CC(C)(C)N1`, the “fold change (FC)” value in assay [2] amounted to 1.
Take `CC(C)N1CCCCC1CCNC(=O)C(=O)Nc1ccc(Cl)c(F)c1` (configuration not stated): in assay [1] (read-out: Kd), the Kd was found to be 2300 nM. Also, in assay [2], the “fold change (FC)” value is on record as 0.
For `CN(C)C(CNC(=O)C(=O)Nc1ccc(Cl)c(F)c1)c1ccco1` (configuration not stated), in assay [2], the “fold change (FC)” value worked out at 0.
With `CC(C)(CNC(=O)C(=O)Nc1ccc(Cl)c(F)c1)N1CCOCC1`, the “fold change (FC)” value in assay [2] amounted to 0.
